# M1 agonist: M1 muscarinic receptor agonism. actives 3% (n = 64,000). AID 626. CHO-M1 cells, Fluo-4 calcium fluorescence, agonist mode; hits give high values. B-score at 10 µM;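 active means fluorescence rise, raw or as B-score row- and column-corrected plate score, outside the 99.7% band of its plate's samples, either direction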
# mHtt clearance: compounds clearing mutant huntingtin protein; HeLa Exon1htt(103Q)mCFP, aggregate imaging; zero = plate's median compound well; inhibition, % at 1.5 µM; actives 0.42% (n = 47,000);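 active means inhibition of aggregate fluorescence above about 70%, also judged a hit by eye on the cell image, limit read from the data, passing the limit was not always enough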;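 further: cells exposed to compound for three days before fixation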
# SF1 activator: activators of human nuclear receptor SF-1; activation, % at 10 µM; AID 522; actives 1.9% (n = 65,000); CHO-K1 Gal4-SF-1 LBD luciferase reporter; % increase over DMSO SF-1-specific signal; Q13285;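 active means activation above the mean activation of all tested compounds plus 3 SD, cut at about 50% in these data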
#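 Assay system: CHO-K1 cells co-transfected with Gal4 DBD–human SF-1 LBD, 5xGal4 luciferase reporter; doses: 10 µM only; incubation: 20 h compound exposure at 37 °C after 1 h cell settling; signal: luciferase light emission; evaluation: percent activation versus DMSO; repeats: one test per compound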
# D1 allo mod: allosterically modulates the human D1 dopamine receptor; P21728; HEK293 D1, CRE-luciferase, dopamine EC30 potentiation; actives deviate in either direction; B-score at 10 µM; actives 5.9% (n = 58,000); AID 641;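 active means luminescence count or its row- and column-corrected plate score outside the 99.7% band of the plate's sample wells, on either side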
# RORa activator: RORA (human) activation; activation, % at 10 µM; P35398; actives 1.5% (n = 65,000); CHO-K1 Gal4-RORA LBD luciferase reporter, luminescence; percent increase over mock-subtracted basal signal;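 active means activation above the mean of all tested compounds plus 3 SD, cut at about 49% in these data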;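 further: 0% = DMSO-treated RORA cells and 100% = added signal equal to DMSO minus mock-transfected cells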
# M1 antag: M1 muscarinic receptor (rat) antagonism; P08482; CHO-M1 cells, Fluo-4 calcium, ACh EC80 antagonist mode; hits give low values; B-score at 10 µM; actives 3.4% (n = 64,000);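 active means calcium fluorescence response, raw or row-and-column corrected B-score, differing from the plate sample mean either way at a set confidence level, mostly lower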
# Target sequence (P08482 whole entry, looked up): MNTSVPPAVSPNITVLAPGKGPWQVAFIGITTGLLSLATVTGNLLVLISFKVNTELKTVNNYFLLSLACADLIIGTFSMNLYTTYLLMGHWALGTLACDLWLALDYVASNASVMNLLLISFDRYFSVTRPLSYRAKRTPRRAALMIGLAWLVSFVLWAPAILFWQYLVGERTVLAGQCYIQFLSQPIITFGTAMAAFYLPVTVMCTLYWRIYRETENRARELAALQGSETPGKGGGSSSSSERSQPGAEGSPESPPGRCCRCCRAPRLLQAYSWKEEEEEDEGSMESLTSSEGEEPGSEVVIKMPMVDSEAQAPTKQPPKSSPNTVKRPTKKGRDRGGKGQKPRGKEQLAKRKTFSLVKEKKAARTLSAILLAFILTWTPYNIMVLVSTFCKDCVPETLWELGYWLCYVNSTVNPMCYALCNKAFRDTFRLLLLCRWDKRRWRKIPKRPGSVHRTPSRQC
# M1 antag confirm: confirmation of rat M1 muscarinic receptor antagonists; shares compounds with M1 antag; CHO-M1 cells, Fluo-4 calcium, ACh EC80 antagonism; hits give low values; calcium response (max-min fluorescence) at 10 µM; actives 43% (n = 1,700); AID 677;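 active means calcium response below the same-plate mean of wells given acetylcholine alone at its 80%-effect dose, minus 3 SD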;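 further: raw fluorescence intensity difference in arbitrary instrument units and not normalized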
# mGluR4 antag: mGluR4 (human) activity, M1 antagonist secondary assay; shares compounds with M1 antag; actives 0.9% (n = 1,700); fluorescence response (max-min) at 10 µM; CHO-mGluR4 calcium flux, Fluo-4 fluorescence, glutamate EC80; hits give low values;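 active means fluorescence response below the plate's average for near-maximal glutamate wells, less 3 SD of those wells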;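 further: raw unnormalized fluorescence span taken in the window right after glutamate addition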
# Active calls of the source: *; . = not tested or not shown. This is a sample that favours compounds with a hit; in the whole collection about 11% have one here.
SMILES,M1 agonist,mHtt clearance,SF1 activator,D1 allo mod,RORa activator,M1 antag,M1 antag confirm,mGluR4 antag
Nc1c(C(=O)NCCN2CCOCC2)c2nc3ccccc3nc2n1-c1ccccc1,0.66,-44,6,0.015,-15,0.056,.,.
COc1ccccc1NC(=O)COC(=O)c1ccc(S(=O)(=O)NCc2ccco2)cc1,-0.89,-18,-16,.,0,-0.7,.,.
COc1ccc(/C(C)=C(\C#N)C(=O)OC(C)C)cc1OC,.,31,.,.,.,.,.,.
COc1ccc(Oc2c(C)oc3c(CN(C)C)c(O)ccc3c2=O)cc1,0.43,15,0,.,-17,-7.5*,371*,182
C=CCn1c(COc2ccc(Cl)cc2)nnc1SCC(=O)N1CC(=O)Nc2ccccc21,0.2,-43,8,-0.9,-15,-0.93*,537,237
CCOC(=O)c1oc2ccc(CNCCO)c(Cl)c2c1C,-0.76,9,66*,-0.69,19,-1.9*,519*,212
CCOC(=O)N1CCN(C(=O)CN(c2ccccc2OC)S(=O)(=O)c2ccc(C)cc2)CC1,0.014,-23,-4,0.61,-6,-2.6*,621,250
C=C1CC2C=C(NC(C)=O)CC(C1)C2 (configuration not stated),0.092,-38,1,0.27,-13,0.046,.,.
COc1ccc(NC(=O)c2ccc(Cl)c(S(=O)(=O)N3CCc4ccccc4C3)c2)cn1,0.24,.,5,.,-7,-1.5*,681,210
c1cnc(N2CC[N+]3(CCCC3)CC2)nc1,-0.48,1,6,-1.2,-1,-5*,163*,226
CCn1cc(C2=NC(C(C)C)CO2)c2ccccc21 (configuration not stated),-0.76,.,12,-1.5,-4,-6.5*,412*,270
COc1ccc(CC(=O)N2CCOCC2)cc1OC,-0.0089,10,-3,-0.46,-3,-0.25,.,.
CCOc1cc(C#N)c(NC(=O)c2ccco2)cc1OCC,0.73,.,1,0.78,38,-11*,623,185
COc1cc(NC(=O)c2cccs2)ccc1NC(=O)c1ccco1,1.7,.,-1,-1.3,10,-2.8*,628,272
CCOc1ccc(C(=O)NCc2ccco2)cc1,0.15,.,-15,.,2,0.017,.,.
COc1ccc(OCC(=O)Nc2cccc(OC)c2)cc1,0.35,.,-21,-0.77,30,-0.55,.,.
CC1CC(c2ccccc2)n2nc(N3C(=O)c4ccccc4C3=O)nc2N1 (configuration not stated),0.45,.,26,0.51,13,-0.37,.,.
Cc1sc2nc(C(C)Nc3ccccc3N3CCOCC3)[nH]c(=O)c2c1C (configuration not stated),-0.41,.,2,0.43,-16,-0.037,.,.
COC(=O)C1=C(C)N(C)C(C)=C(C(=O)OC)C1c1ccc(C(=O)OC)cc1,-0.7,-89,-20,-0.53,-8,-1.9,.,.
CCOc1cccc(OCCCCN2CCCCC2)c1,0.36,.,-7,-1.8,-6,-3.1*,329*,214
COc1ccc(NCC(=O)Nc2ccc(Cl)cc2C)c(OC)c1,0.41,.,-19,0.35,-8,-0.95,.,.
O=C(c1ccccc1)c1ccc(OCC(O)CN2CCCCC2)cc1 (configuration not stated),0.044,-73,20,-0.22,10,-2.2*,381*,264
CC(C)(C)C(=O)OCC1OC(n2cnc(C(N)=O)n2)C(O)C1O (configuration not stated),-0.64,-84,-8,.,-19,-11*,578,202
CC(CN(C)Cc1ccccc1)OC(=O)c1ccc2c(c1)OCCO2 (configuration not stated),0.61,.,17,-0.039,16,-3.2*,323*,223
N=c1c2c(-c3ccccc3)c(-c3ccccc3)n(Cc3ccco3)c2ncn1CCN1CCOCC1,-1.1,-136,3,0.78,30,-7.2*,360*,252
SMILES,M1 agonist,mHtt clearance,SF1 activator,D1 allo mod,RORa activator,M1 antag,M1 antag confirm,mGluR4 antag
O=C(COC(=O)c1cccc(NC(=O)c2ccco2)c1)c1ccc(Br)cc1,-0.4,62,6,-0.29,18,0.029,.,.
Cc1cccc(N2C(=O)CC(Sc3nnc(C)s3)C2=O)c1 (configuration not stated),.,-67,.,.,.,.,.,.
CC(=O)c1cccc(NC(=O)Cc2cccs2)c1,-0.68,.,-11,-0.12,1,0.63,.,.
Cc1c(N(C)C)nc2ccccc2c1N,0.025,0,-7,-0.84,-10,-2.3*,610,231
CCOC(=O)c1c(C)n(C)c2ccc(OC)c(NC(=O)CN3CCN(C(=O)c4ccco4)CC3)c12,-0.2,.,8,0.65,-10,0.085,.,.
COc1ccc(Oc2coc3c(CN(C)C)c(O)ccc3c2=O)cc1,-0.058,-16,6,-4.3*,-2,-3.7*,445*,211
COC(=O)c1ccc(CSc2ccc3nnc(-c4cccc(F)c4)n3n2)o1,-0.26,.,-12,2.4,8,-9.2*,216*,205
Cc1cc(C)nc(NC2=NCCN2C(=O)Nc2ccc(Cl)c(Cl)c2)n1,-0.73,-18,-2,-0.082,6,-4.1*,475,217
CCOC(=O)C1CCN(CC(O)COc2ccc(C(=O)CC)cc2)CC1 (configuration not stated),-0.2,.,18,0.026,4,-3.3*,569,212
COc1ccccc1C1C=C(c2ccc(Cl)cc2)Nc2nc(N3C(=O)CCC3=O)nn21 (configuration not stated),-1.2,.,-12,1.4,-8,-0.046,.,.
O=C(CSc1nnc(-c2ccco2)n1Cc1ccccc1)c1ccccc1,0.049,.,51*,0.76,49*,-2*,515,226
Cc1nc2sccn2c(=O)c1CCN1CCC(=C(c2ccccc2)c2ccc(F)cc2)CC1,0.65,.,-19,-3.4,-8,-10*,138*,209
CN(C)c1ccc(CN(C(=O)C2COc3ccccc3O2)C2CCS(=O)(=O)C2)cc1 (configuration not stated),1.2,.,14,-0.085,4,0.31,.,.
O=C(NCCSCc1ccco1)Nc1ccccc1,-0.013,28,6,-0.054,14,-0.011,.,.
CC12CCC(C(=O)N3CCc4ccccc43)(CC1=O)C2(C)C (configuration not stated),-0.73,.,6,-0.14,-3,0.55,.,.
